According to ChEMBL document CHEMBL1156178, “Discovery of novel 6,6-heterocycles as transient receptor potential vanilloid (TRPV1) antagonists” (J Med Chem, 2010):
Values after ≈ are worked out from the molar mass of the structure shown. Blank lines part the entries; values can stand above or below the compound they belong to. Active and inactive are the calls of the source. No cut-off for these calls is given here.

How the values were obtained:
[1] = Half life in rat at […], iv and 10 mg/kg, po; format: ADME, organism-based; conditions: in vivo
[2] = Volume of distribution in rat at […], iv and 10 mg/kg, po; format: ADME, organism-based; conditions: in vivo
[3] = Oral bioavailability in rat at 10 mg/kg; format: ADME, organism-based; conditions: in vivo
[4] = Tmax in rat at […], iv and 10 mg/kg, po; format: ADME, organism-based; conditions: in vivo
[5] = Metabolic stability in rat liver microsomes assessed as compound remaining at 1 uM after 10 mins by LCMS analysis; format: ADME, Microsome; conditions: read-out: Activity
Summary of the method: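 Compound (1 μM) incubated at 37 °C with 0.5 mg/mL male pooled rat liver microsomes; NADPH added to start the reaction. Aliquots were taken at 0 and 10 min and quenched into ice-cold acetonitrile with internal standard, then centrifuged. Parent was monitored as the M+1 ion by ESI-LCMS in selected-ion mode. Percent remaining was taken as the 10 min/0 min signal ratio, corrected by internal-standard recovery.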

[6] = Solubility in 0.1 N HCL after 4 hrs by HPLC/MS analysis; format: physicochemical
[7] = Clearance in rat at […], iv and 10 mg/kg, po; format: ADME, organism-based; conditions: in vivo
[8] = target: Transient receptor potential cation channel subfamily V member 1 (Homo sapiens, UniProt Q8NER1); assay: Antagonist activity at human recombinant TRPV1 expressed in HEK293 cells assessed as inhibition of capsaicin-induced calcium mobilization by FLIPR assay
[9] = target: T1, Transient receptor potential cation channel subfamily V member 1 (Rattus norvegicus, UniProt O35433); assay: Inhibition of rat TRPV1
[10] = tested on: Rattus norvegicus; assay: Liver blood flow in rat at 1 mg/kg, iv and 1 mg/kg, po; format: ADME, organism-based; conditions: in vivo
[11] = Plasma concentration in carrageenan treated rat at 0.3 mg/kg, po administered 2 hrs after carrageenan challenge measured after 1 hr; format: ADME, organism-based; set-up: dose 0.3 mg/kg, route oral
[12] = Plasma concentration in complete Freund's adjuvant treated Sprague-Dawley rat at 3 mg/kg, po qd for 2 days administered 24 hrs after CFA challenge after 2 hrs last post dose; format: ADME, organism-based; set-up: dose 3 mg/kg, route oral
[13] = Tmax in rat at 100 mg/kg, po; format: ADME, organism-based; set-up: dose 100 mg/kg, route oral; conditions: in vivo
[14] = target: hERG (KCNH2) (Homo sapiens, UniProt Q12809); assay: Inhibition of human ERG expressed in COS7 cells at 10 uM by electrophysiology assay; format: cell-based, COS-7; conditions: COS7 cells expressing human ERG
[15] = Equilibrium solubility in at pH 7.4; format: physicochemical; conditions: buffer
[16] = AUC (0 to 24 hrs) in rat at 10 mg/kg, po; format: ADME, organism-based; set-up: time < 24 hr, dose 10 mg/kg, route oral; conditions: plasma
[17] = Cmax in rat at 10 mg/kg, po; format: ADME, organism-based; set-up: dose 10 mg/kg, route oral; conditions: in vivo
[18] = target: Protein kinase C alpha type (Homo sapiens) (UniProt P17252); assay: Inhibition of PKCalpha at 10 uM
[19] = target: Insulin receptor (Homo sapiens) (UniProt P06213); assay: Inhibition of insulin receptor at 10 uM
[20] = tested on: Rattus norvegicus; assay: Analgesic activity in po dosed rat assessed as reversal of carrageenan-induced thermal hyperalgesia administered 2 hrs after carrageenan challenge; format: functional, organism-based
[21] = tested on: MDR1; assay: Apparent permeability across pig LLC-PK1 cells expressing MDR1; format: ADME, cell-based, Sus scrofa
[22] = tested on: Rattus norvegicus; assay: Induction of hyperthermia in Sprague-Dawley rat at 3 mg/kg, po qd for 4 days; format: organism-based; set-up: dose 3 mg/kg, route oral; conditions: in vivo, 96 h
[23] = target: Mitogen-activated protein kinase 14 (Homo sapiens) (UniProt Q16539); assay: Inhibition of p38alpha at 10 uM
[24] = Tmax in rat at 1 mg/kg, po; format: ADME, organism-based; set-up: dose 1 mg/kg, route oral; conditions: in vivo
[25] = Oral bioavailability in rat at 1 mg/kg; format: ADME, organism-based; conditions: in vivo
[26] = Plasma concentration in complete Freund's adjuvant treated Sprague-Dawley rat at 1 mg/kg, po qd for 3 days administered 24 hrs after CFA challenge after 2 hrs last post dose; format: ADME, organism-based; set-up: dose 1 mg/kg, route oral
[27] = target: Mitogen-activated protein kinase 3 (Homo sapiens, UniProt P27361); assay: Inhibition of human ERK1
[28] = Plasma concentration in complete Freund's adjuvant treated Sprague-Dawley rat at 10 mg/kg, po administered 24 hrs after CFA challenge after 2 hrs post dose; format: ADME, organism-based; set-up: dose 10 mg/kg, route oral
[29] = target: Voltage-gated L-type calcium channel (Rattus norvegicus, UniProt P22002+Q02485+P27732); assay: Inhibition of rat L-type calcium channel
[30] = Half life in rat at 1 mg/kg, iv and 1 mg/kg, po; format: ADME, organism-based; conditions: in vivo
[31] = organism: Homo sapiens; assay: Fraction unbound in human plasma
[32] = Plasma concentration in carrageenan treated rat at 1 mg/kg, po administered 2 hrs after carrageenan challenge measured after 1 hr; format: ADME, organism-based; set-up: dose 1 mg/kg, route oral
[33] = Cmax in rat at 1 mg/kg, po; format: ADME, organism-based; set-up: dose 1 mg/kg, route oral; conditions: in vivo
[34] = tested on: Rattus norvegicus; assay: Induction of hyperthermia in Sprague-Dawley rat at 3 mg/kg, po after 10 hrs; format: organism-based; set-up: dose 3 mg/kg, route oral; conditions: in vivo
[35] = tested on: Rattus norvegicus; assay: Analgesic activity against CFA-induced inflammatory pain in Sprague-Dawley rat assessed as reversal of decrease in weight bearing at 10 mg/kg, po qd for 3 days administered 24 hrs after CFA challenge; format: functional, organism-based; set-up: dose 10 mg/kg
[36] = Protein binding in rat plasma; format: ADME, cell-free; conditions: read-out: PPB (converted)
[37] = Tmax in rat at 1 mg/kg, iv and 1 mg/kg, po; format: ADME, organism-based; conditions: in vivo
[38] = tested on: Rattus norvegicus; assay: Induction of hyperthermia in Sprague-Dawley rat at 3 mg/kg, po after 1 hr; format: organism-based; set-up: dose 3 mg/kg, route oral; conditions: in vivo
[39] = Plasma concentration in complete Freund's adjuvant treated Sprague-Dawley rat at 10 mg/kg, po qd for 2 days administered 24 hrs after CFA challenge after 2 hrs last post dose; format: ADME, organism-based; set-up: dose 10 mg/kg, route oral
[40] = target: T1, Transient receptor potential cation channel subfamily V member 1; assay: Inhibition of rat TRPV1 at pH 5 to 5.5
[41] = Plasma concentration in complete Freund's adjuvant treated Sprague-Dawley rat at 3 mg/kg, po qd for 3 days administered 24 hrs after CFA challenge after 2 hrs last post dose; format: ADME, organism-based; set-up: dose 3 mg/kg, route oral
[42] = tested on: Rattus norvegicus; assay: Analgesic activity in rat assessed as complete reversal of carrageenan-induced thermal hyperalgesia at 3 mg/kg, po administered 2 hrs after carrageenan challenge; format: functional, organism-based; set-up: dose 3 mg/kg
[43] = target: Epidermal growth factor receptor (Homo sapiens) (UniProt P00533); assay: Inhibition of EGFR at 10 uM
[44] = Clearance in rat at 1 mg/kg, iv and 1 mg/kg, po; format: ADME, organism-based; conditions: in vivo
[45] = Volume of distribution in rat at 1 mg/kg, iv and 1 mg/kg, po; format: ADME, organism-based; conditions: in vivo
[46] = Cmax in rat at 100 mg/kg, po; format: ADME, organism-based; set-up: dose 100 mg/kg, route oral; conditions: in vivo
[47] = Plasma concentration in carrageenan treated rat at 3 mg/kg, po administered 2 hrs after carrageenan challenge measured after 1 hr; format: ADME, organism-based; set-up: dose 3 mg/kg, route oral
[48] = Ratio of drug level in brain to plasma in rat at 3 mg/kg, po after 1 hr; format: ADME, organism-based; set-up: dose 3 mg/kg, route oral
[49] = AUC (0 to 24 hrs) in rat at 1 mg/kg, po; format: ADME, organism-based; set-up: time < 24 hr, dose 1 mg/kg, route oral; conditions: plasma
[50] = Plasma concentration in complete Freund's adjuvant treated Sprague-Dawley rat at 1 mg/kg, po administered 24 hrs after CFA challenge after 2 hrs post dose; format: ADME, organism-based; set-up: dose 1 mg/kg, route oral
[51] = AUC (0 to 24 hrs) in rat at 100 mg/kg, po; format: ADME, organism-based; set-up: time < 24 hr, dose 100 mg/kg, route oral; conditions: plasma
[52] = Fraction unbound in rat plasma; format: ADME, cell-free
[53] = Tmax in rat at 10 mg/kg, po; format: ADME, organism-based; set-up: dose 10 mg/kg, route oral; conditions: in vivo
[54] = Plasma concentration in complete Freund's adjuvant treated Sprague-Dawley rat at 10 mg/kg, po qd for 3 days administered 24 hrs after CFA challenge after 2 hrs last post dose; format: ADME, organism-based; set-up: dose 10 mg/kg, route oral
[55] = organism: Homo sapiens; assay: Protein binding in human plasma; conditions: read-out: PPB (converted)
[56] = Inhibition of PKA at 10 uM
[57] = tested on: LLC-PK1; assay: Efflux ratio of permeability from […] in MDR1 transfected pig LLC-PK1 cells; format: ADME, cell-based, Sus scrofa
[58] = Plasma concentration in complete Freund's adjuvant treated Sprague-Dawley rat at 3 mg/kg, po administered 24 hrs after CFA challenge after 2 hrs post dose; format: ADME, organism-based; set-up: dose 3 mg/kg, route oral
[59] = Plasma concentration in complete Freund's adjuvant treated Sprague-Dawley rat at 1 mg/kg, po qd for 2 days administered 24 hrs after CFA challenge after 2 hrs last post dose; format: ADME, organism-based; set-up: dose 1 mg/kg, route oral

Chain of Transient receptor potential cation channel subfamily V member 1 (Homo sapiens, UniProt Q8NER1) (Q8NER1 whole entry): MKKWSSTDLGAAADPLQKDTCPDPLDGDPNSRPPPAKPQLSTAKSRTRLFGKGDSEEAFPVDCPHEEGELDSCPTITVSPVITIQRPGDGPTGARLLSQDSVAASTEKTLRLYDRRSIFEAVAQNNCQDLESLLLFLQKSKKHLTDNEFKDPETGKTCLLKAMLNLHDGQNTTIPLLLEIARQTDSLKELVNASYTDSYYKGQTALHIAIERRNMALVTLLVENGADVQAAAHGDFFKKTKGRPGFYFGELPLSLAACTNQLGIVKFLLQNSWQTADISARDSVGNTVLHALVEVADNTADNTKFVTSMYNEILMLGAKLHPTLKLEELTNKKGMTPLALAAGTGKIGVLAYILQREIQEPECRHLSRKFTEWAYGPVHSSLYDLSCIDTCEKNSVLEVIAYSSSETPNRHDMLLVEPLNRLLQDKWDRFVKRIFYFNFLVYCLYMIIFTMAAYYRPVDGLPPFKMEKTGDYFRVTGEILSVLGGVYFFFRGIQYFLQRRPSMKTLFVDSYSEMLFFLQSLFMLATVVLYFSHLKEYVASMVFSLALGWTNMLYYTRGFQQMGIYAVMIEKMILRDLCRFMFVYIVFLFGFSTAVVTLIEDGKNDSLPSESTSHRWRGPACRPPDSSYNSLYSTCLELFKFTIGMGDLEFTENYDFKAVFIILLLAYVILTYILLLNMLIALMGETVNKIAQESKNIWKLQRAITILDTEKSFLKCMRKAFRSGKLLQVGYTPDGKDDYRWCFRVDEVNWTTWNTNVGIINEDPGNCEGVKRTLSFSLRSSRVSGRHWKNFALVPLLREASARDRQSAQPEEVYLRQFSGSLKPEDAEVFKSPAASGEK
T1 sequence (O35433 whole entry): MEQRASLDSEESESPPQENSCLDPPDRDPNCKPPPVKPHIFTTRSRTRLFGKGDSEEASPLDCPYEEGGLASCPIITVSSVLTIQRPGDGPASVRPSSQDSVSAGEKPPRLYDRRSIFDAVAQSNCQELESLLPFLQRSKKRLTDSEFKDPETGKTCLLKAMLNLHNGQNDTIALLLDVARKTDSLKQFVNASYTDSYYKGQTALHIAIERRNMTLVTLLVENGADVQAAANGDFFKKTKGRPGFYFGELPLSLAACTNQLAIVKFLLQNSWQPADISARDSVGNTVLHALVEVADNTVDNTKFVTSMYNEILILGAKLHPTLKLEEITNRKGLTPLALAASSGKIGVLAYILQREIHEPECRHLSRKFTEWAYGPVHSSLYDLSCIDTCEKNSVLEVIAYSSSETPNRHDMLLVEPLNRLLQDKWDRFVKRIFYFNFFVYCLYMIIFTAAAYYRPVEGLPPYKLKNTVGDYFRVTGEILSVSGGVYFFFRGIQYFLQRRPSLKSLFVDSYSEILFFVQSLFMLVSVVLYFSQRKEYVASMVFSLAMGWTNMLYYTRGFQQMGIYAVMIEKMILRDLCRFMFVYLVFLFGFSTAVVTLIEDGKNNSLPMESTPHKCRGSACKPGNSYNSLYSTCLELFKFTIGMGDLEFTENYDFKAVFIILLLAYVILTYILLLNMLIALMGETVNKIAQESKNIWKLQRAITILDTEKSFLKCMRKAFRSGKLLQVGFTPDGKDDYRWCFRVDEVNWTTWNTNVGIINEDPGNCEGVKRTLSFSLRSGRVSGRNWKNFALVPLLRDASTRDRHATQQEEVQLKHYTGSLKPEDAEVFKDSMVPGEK
Chain of Mitogen-activated protein kinase 14 (Homo sapiens) (Q16539 whole entry): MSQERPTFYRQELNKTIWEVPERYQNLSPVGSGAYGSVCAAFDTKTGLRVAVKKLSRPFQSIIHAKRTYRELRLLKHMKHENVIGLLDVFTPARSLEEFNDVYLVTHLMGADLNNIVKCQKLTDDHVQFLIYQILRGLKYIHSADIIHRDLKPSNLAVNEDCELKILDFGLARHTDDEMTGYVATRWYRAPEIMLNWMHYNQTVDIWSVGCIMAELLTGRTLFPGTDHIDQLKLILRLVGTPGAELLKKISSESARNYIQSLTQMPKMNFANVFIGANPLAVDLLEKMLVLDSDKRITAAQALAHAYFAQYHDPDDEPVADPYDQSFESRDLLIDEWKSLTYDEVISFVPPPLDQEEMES
Chain of Epidermal growth factor receptor (Homo sapiens) (P00533 whole entry): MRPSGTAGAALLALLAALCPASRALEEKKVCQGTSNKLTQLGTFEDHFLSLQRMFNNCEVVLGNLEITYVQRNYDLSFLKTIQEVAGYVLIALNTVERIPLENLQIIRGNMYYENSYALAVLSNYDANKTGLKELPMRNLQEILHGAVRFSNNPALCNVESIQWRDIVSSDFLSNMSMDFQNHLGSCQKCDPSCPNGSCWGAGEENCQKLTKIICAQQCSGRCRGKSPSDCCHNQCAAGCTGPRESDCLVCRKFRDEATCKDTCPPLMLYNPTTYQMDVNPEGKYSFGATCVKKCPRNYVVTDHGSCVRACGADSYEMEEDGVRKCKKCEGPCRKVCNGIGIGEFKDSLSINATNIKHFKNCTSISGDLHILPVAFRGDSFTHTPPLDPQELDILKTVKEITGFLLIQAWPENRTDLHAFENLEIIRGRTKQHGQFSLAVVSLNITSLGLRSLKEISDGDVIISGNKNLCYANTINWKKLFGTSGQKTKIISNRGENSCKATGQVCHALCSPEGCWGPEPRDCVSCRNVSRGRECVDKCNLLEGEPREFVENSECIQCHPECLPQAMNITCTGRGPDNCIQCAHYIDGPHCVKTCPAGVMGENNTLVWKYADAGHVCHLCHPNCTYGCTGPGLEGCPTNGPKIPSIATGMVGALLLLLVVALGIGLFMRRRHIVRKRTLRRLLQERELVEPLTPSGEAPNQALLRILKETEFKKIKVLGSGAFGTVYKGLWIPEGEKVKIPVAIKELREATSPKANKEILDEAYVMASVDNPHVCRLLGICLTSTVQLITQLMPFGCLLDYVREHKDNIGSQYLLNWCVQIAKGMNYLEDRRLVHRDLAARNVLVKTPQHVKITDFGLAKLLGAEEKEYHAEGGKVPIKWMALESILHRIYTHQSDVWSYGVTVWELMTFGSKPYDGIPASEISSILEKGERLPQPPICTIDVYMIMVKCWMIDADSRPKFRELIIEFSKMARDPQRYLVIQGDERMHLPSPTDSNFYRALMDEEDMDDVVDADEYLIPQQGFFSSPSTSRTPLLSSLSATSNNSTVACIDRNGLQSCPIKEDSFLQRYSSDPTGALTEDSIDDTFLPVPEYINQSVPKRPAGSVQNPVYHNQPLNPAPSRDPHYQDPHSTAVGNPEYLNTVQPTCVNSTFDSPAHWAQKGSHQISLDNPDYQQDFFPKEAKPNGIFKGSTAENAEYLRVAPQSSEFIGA
Chain of Mitogen-activated protein kinase 3 (P27361 whole entry): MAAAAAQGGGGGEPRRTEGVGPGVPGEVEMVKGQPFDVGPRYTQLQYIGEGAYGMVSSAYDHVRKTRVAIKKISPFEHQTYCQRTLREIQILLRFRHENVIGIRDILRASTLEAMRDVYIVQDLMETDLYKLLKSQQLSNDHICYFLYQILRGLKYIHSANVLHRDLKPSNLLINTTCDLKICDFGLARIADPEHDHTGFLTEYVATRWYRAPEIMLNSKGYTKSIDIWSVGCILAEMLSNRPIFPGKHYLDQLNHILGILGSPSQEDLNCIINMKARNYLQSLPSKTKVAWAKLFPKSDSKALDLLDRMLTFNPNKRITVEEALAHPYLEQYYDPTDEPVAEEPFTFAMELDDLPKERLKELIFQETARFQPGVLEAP

SMILES: Cl.FC(F)(F)c1ccc(Nc2ncnc3cc(-c4ncccc4C(F)(F)F)ccc23)cn1
half-life [1]: 4 h
Vd [2]: 5.5 L/kg
bioavailability [3]: 65%
Tmax [4]: 4.7 h
remaining at 10 min, 1 µM [5]: 100%
solubility at 4 h [6]: 35 µg/mL
clearance [7]: 22 mL/min/kg

SMILES: FC(F)(F)c1ccc(Nc2ncnc3nc(-c4ncccc4C(F)(F)F)ncc23)cc1
solubility at 4 h [6]: 4 µg/mL (≈ 9.17 µM)
IC50 [8]: 665 nM

SMILES: O=C(Nc1ccccc1Br)N[C@@H]1CCN(c2ccc(C(F)(F)F)cn2)C1 [SB-705498]
IC50 [9]: 32 nM

SMILES: FC(F)(F)c1ccc(Nc2cncc3nc(-c4ncccc4C(F)(F)F)ccc23)nc1
solubility at 4 h [6]: 20 µg/mL (≈ 45.9 µM)
IC50 [8]: 460 nM

SMILES: FC(F)(F)c1ccc(Nc2nccc3nc(-c4ncccc4C(F)(F)F)cnc23)nc1
solubility at 4 h [6]: 12 µg/mL (≈ 27.5 µM)
IC50 [8]: 79 nM

The remaining compounds from weak to strong by IC50 [8], led by results:

LBF [10]: 45%
concentration at 1 h [11]: 60 nM
concentration at 2 h [12]: 1330 nM
Tmax [13]: 6 h
solubility thermodynamic [15]: 2 µg/mL (≈ 4.59 µM)
AUC(0-t) at 24 h [16]: 22.6 µM·h
Cmax [17]: 2870 nM
inhibition [18]: inactive
inhibition [19]: inactive
Papp [21]: 29.8 ×10⁻⁶ cm/s
inhibition [23]: inactive
Tmax [24]: 1.1 h
bioavailability [25]: 52%
concentration at 2 h [26]: 380 nM
IC50 [27]: 980 nM
concentration at 2 h [28]: 2300 nM
IC50 [29]: 3000 nM
half-life [30]: 1.4 h
fraction unbound [31]: 0.065
concentration at 1 h [32]: 300 nM
Cmax [33]: 240 nM
fraction unbound [36]: 0.107
Tmax [37]: 1.1 h
remaining at 10 min, 1 µM [5]: 100%
concentration at 2 h [39]: 5230 nM
IC50 [40]: 3.25 nM
concentration at 2 h [41]: 930 nM
solubility at 4 h [6]: 40 µg/mL (≈ 91.9 µM)
IC50 [8]: 2.2 nM
inhibition [43]: inactive
clearance [44]: 34 mL/min/kg
Vd [45]: 3.9 L/kg
Cmax [46]: 12900 nM
concentration at 1 h [47]: 1400 nM
Kp at 1 h [48]: 0.3
AUC(0-t) at 24 h [49]: 0.6 µM·h
concentration at 2 h [50]: 100 nM
AUC(0-t) at 24 h [51]: 204 µM·h
fraction unbound [52]: 0.107
Tmax [53]: 3.33 h
concentration at 2 h [54]: 3260 nM
fraction unbound [55]: 0.065
inhibition [56]: inactive
Ratio [57]: 1.7
concentration at 2 h [58]: 230 nM
concentration at 2 h [59]: 390 nM
SMILES: FC(F)(F)c1ccc(Nc2ccnc3nc(-c4ncccc4C(F)(F)F)ccc23)nc1
inhibition at 10 µM [14]: 47%
Activity [20]: Dose-dependent effect
Activity [22]: Non-toxic
Activity [34]: Non-toxic
Activity [35]: Active
Activity [38]: Non-toxic
Activity [42]: Active

solubility at 4 h [6]: 34 µg/mL (≈ 78.3 µM)
IC50 [8]: 1.65 nM
SMILES: FC(F)(F)c1ccc(Nc2ccnc3cc(-c4ncccc4C(F)(F)F)ccc23)nc1

solubility at 4 h [6]: 8 µg/mL (≈ 18.3 µM)
IC50 [8]: 0.23 nM
SMILES: FC(F)(F)c1ccc(Nc2ccnc3nc(-c4ncccc4C(F)(F)F)cnc23)nc1
